# Laboratory results taken from ChEMBL document CHEMBL1275591, “Cellular pharmacodynamics of the novel biaryloxazolidinone radezolid: studies with infected phagocytic and nonphagocytic cells, using Staphylococcus aureus, Staphylococcus epidermidis, Listeria monocytogenes, and Legionella pneumophila” (Antimicrob Agents Chemother, 2010).
# How the values were obtained:
# [1] = system: Staphylococcus aureus; assay: Antimicrobial activity against community acquired methicillin-resistant Staphylococcus aureus NRS192 after 24 hrs; type: functional; conditions: NRS192, 24 h
# [2] = system: Staphylococcus aureus; assay: Bacteriostatic activity against linezolid-susceptible Staphylococcus aureus SA238 infected in human osteoblasts cells after 24 hrs; type: functional
# Summary of the method: (§1)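 Adherent nonphagocytic cells were infected at 5 × 10^7 to 1 × 10^8 bacteria/ml with 2 h phagocytosis. Cells used: Calu-3 bronchial epithelium grown in uncoated flasks, neonatal foreskin keratinocytes on collagen-coated wells, primary human osteoblasts, and primary rat embryo fibroblasts. Antibiotic was then given over a concentration range for 24 h. Cs came from a sigmoidal fit of CFU change.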
# [3] = system: Staphylococcus aureus; assay: Antimicrobial activity against linezolid-susceptible Staphylococcus aureus ATCC 25923 infected in THP1 cells assessed as log reduction in bacterial count after 24 hrs; type: functional, THP-1
# Summary of the method: (§2)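 Bacteria were phagocytosed by human THP-1 macrophage-like cells, then exposed to a range of drug concentrations for a fixed time: 24 h for S. aureus, S. epidermidis and L. monocytogenes, 48 h for L. pneumophila. Change in CFU versus the initial inoculum was fitted with a sigmoidal curve to give Emin, Emax (relative maximal efficacy), EC50 and static concentration (Cs).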
# [4] = system: Staphylococcus aureus; assay: Bacteriostatic activity against linezolid-resistant Staphylococcus aureus SA238L infected in human epidermal keratinocytes cells after 24 hrs; type: functional; summary of the method: as §1
# [5] = system: Staphylococcus aureus; assay: Antimicrobial activity against linezolid resistant methicillin-susceptible Staphylococcus aureus SA040L after 24 hrs; type: functional
# [6] = system: Staphylococcus aureus; assay: Bacteriostatic activity against linezolid-susceptible Staphylococcus aureus SA238 infected in rat fibroblast cells after 24 hrs; type: functional; summary of the method: as §1
# [7] = system: Staphylococcus aureus; assay: Bacteriostatic activity against linezolid-resistant Staphylococcus aureus SA238L infected in Calu-3 cells after 24 hrs; type: functional; summary of the method: as §1
# [8] = system: Staphylococcus aureus; assay: Bacteriostatic activity against linezolid-resistant Staphylococcus aureus SA238L infected in rat fibroblast cells after 24 hrs; type: functional; summary of the method: as §1
# [9] = system: Staphylococcus epidermidis; assay: Bacteriostatic activity against Staphylococcus epidermidis infected in THP1 cells after 24 hrs; type: functional, THP-1; summary of the method: as §2
# [10] = system: Staphylococcus aureus; assay: Antimicrobial activity against linezolid-susceptible Staphylococcus aureus SA040 infected in THP1 cells after 24 hrs; type: functional, organism-based; conditions: SA040, THP-1, 24 h; summary of the method: as §2
# [11] = system: Staphylococcus aureus; assay: Antimicrobial activity against hospital acquired methicillin-resistant, vancomycin resistant Staphylococcus aureus VRS2 after 24 hrs; type: functional; conditions: VRS2, 24 h
# [12] = system: Staphylococcus aureus; assay: Antimicrobial activity against Staphylococcus aureus infected in THP1 cells after 24 hrs; type: functional, organism-based; conditions: THP-1, 24 h; summary of the method: as §2
# [13] = system: Staphylococcus aureus; assay: Bacteriostatic activity against linezolid-susceptible Staphylococcus aureus NRS18 infected in THP1 cells after 24 hrs; type: functional, THP-1
# Summary of the method: (§3)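 Human THP-1 myelomonocytic (macrophage-like) cells infected with S. aureus, then exposed 24 h to a range of antibiotic concentrations. CFU change was measured against the initial inoculum. A sigmoidal dose-response curve was fitted to give Emin, Emax and EC50, and the apparent static concentration (Cs) was taken from the fit.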
# [14] = Ratio of drug level for cellular to extracellular region of Staphylococcus aureus infected human Calu3 cells at 4 mg/liter after 24 hrs; type: ADME, cell-based; conditions: calu-3, 24 h
# Summary of the method: (§4)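 Cells were exposed to [14C]radezolid for 2 or 24 h. Cell-associated drug in lysates was measured by liquid scintillation counting (detection limit 0.003 mg/liter; linear 0.01–0.78 mg/liter). Content was normalised to cell protein (Lowry). It was converted to apparent cellular concentration at 5 μl per mg protein and expressed relative to the extracellular concentration.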
# [15] = system: Listeria monocytogenes; assay: Antimicrobial activity against Listeria monocytogenes EGD after 24 hrs; type: functional
# [16] = Ratio of drug level for cellular to extracellular region of Staphylococcus aureus infected human keratinocyte at 4 mg/liter after 2 hrs; type: ADME, cell-based; summary of the method: as §4
# [17] = system: Staphylococcus aureus; assay: Antimicrobial activity against linezolid-susceptible Staphylococcus aureus SA040 infected in THP1 cells assessed as log reduction in bacterial count after 24 hrs; type: functional, THP-1; summary of the method: as §2
# [18] = system: Staphylococcus aureus; assay: Antimicrobial activity against methicillin-susceptible Staphylococcus aureus SA040 after 24 hrs; type: functional; conditions: SA040, 24 h
# [19] = system: Staphylococcus aureus; assay: Bacteriostatic activity against linezolid-susceptible Staphylococcus aureus SA238 infected in THP1 cells at pH 5.5 after 24 hrs; type: functional, THP-1
# [20] = Ratio of drug level for cellular to extracellular region of Staphylococcus aureus infected human Calu3 cells at 4 mg/liter after 2 hrs; type: ADME, cell-based; conditions: calu-3, 2 h; summary of the method: as §4
# [21] = system: Staphylococcus aureus; assay: Antimicrobial activity against linezolid-susceptible Staphylococcus aureus SA238 infected in human epidermal keratinocytes cells assessed as log reduction in bacterial count after 24 hrs; type: functional
# Summary of the method: (§5)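 S. aureus was internalized by adherent nonphagocytic cells: Calu-3, HUVEC, keratinocytes on collagen-coated wells, osteoblasts, or rat embryo fibroblasts. Inoculum was 5 × 10^7 to 1 × 10^8 bacteria/ml with 2 h phagocytosis (HUVEC: 2 × 10^6/ml, 1 h). Cells were then exposed to graded drug concentrations for 24 h. CFU change versus the original inoculum was fitted sigmoidally for Emax and Cs.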
# [22] = system: Staphylococcus aureus; assay: Bacteriostatic activity against linezolid-susceptible Staphylococcus aureus ATCC 25923 infected in THP1 cells after 24 hrs; type: functional, THP-1; summary of the method: as §3
# [23] = system: Legionella pneumophila; assay: Antimicrobial activity against Legionella pneumophila ATCC 33153 infected in THP1 cells after 48hrs; type: functional, organism-based; conditions: ATCC 33153, THP-1, 48 h; summary of the method: as §2
# [24] = system: Staphylococcus aureus; assay: Antimicrobial activity against linezolid-susceptible Staphylococcus aureus SA238 infected in THP-1 cells at pH 5.5 after 24 hrs; type: functional, organism-based; conditions: SA238, THP-1, 24 h
# [25] = system: Staphylococcus aureus; assay: Antimicrobial activity against linezolid-susceptible Staphylococcus aureus SA238 infected in human osteoblasts cells assessed as log reduction in bacterial count after 24 hrs; type: functional; summary of the method: as §5
# [26] = system: Staphylococcus aureus; assay: Antimicrobial activity against methicillin-susceptible Staphylococcus aureus ATCC 25923 after 24 hrs; type: functional; conditions: ATCC 25923, 24 h
# [27] = system: Staphylococcus aureus; assay: Bacteriostatic activity against linezolid-resistant Staphylococcus aureus SA040L infected in THP1 cells after 24 hrs; type: functional, THP-1; summary of the method: as §3
# [28] = system: Staphylococcus aureus; assay: Bacteriostatic activity against linezolid-susceptible Staphylococcus aureus NRS384 infected in THP1 cells after 24 hrs; type: functional, THP-1; summary of the method: as §3
# [29] = Ratio of drug level for cellular to extracellular region of Staphylococcus aureus infected human osteoblast at 4 mg/liter after 24 hrs; type: ADME, cell-based; summary of the method: as §4
# [30] = system: Staphylococcus aureus; assay: Antimicrobial activity against linezolid-resistant Staphylococcus aureus SA040L infected in THP1 cells assessed as log reduction in bacterial count after 24 hrs; type: functional, THP-1; summary of the method: as §2
# [31] = Ratio of drug level for cellular to extracellular region of Staphylococcus aureus infected human osteoblast at 4 mg/liter after 2 hrs; type: ADME, cell-based; summary of the method: as §4
# [32] = system: Staphylococcus aureus; assay: Bacteriostatic activity against linezolid-susceptible Staphylococcus aureus ATCC 33591 infected in THP1 cells after 24 hrs; type: functional, THP-1; summary of the method: as §3
# [33] = system: Legionella pneumophila; assay: Bacteriostatic activity against Legionella pneumophila ATCC 33153 infected in THP1 cells after 48hrs; type: functional, THP-1; summary of the method: as §2
# [34] = system: Staphylococcus aureus; assay: Antimicrobial activity against linezolid-susceptible Staphylococcus aureus SA238 infected in HUVEC cells assessed as log reduction in bacterial count after 24 hrs; type: functional; summary of the method: as §5
# [35] = system: Listeria monocytogenes; assay: Bacteriostatic activity against Listeria monocytogenes EGD infected in THP1 cells after 24 hrs; type: functional, THP-1; summary of the method: as §2
# [36] = system: Staphylococcus aureus; assay: Antimicrobial activity against linezolid-susceptible Staphylococcus aureus NRS384 infected in THP1 cells after 24 hrs; type: functional, organism-based; conditions: NRS384, THP-1, 24 h; summary of the method: as §2
# [37] = system: Staphylococcus aureus; assay: Antimicrobial activity against linezolid-susceptible Staphylococcus aureus ATCC 33591 infected in THP1 cells after 24 hrs; type: functional, organism-based; conditions: ATCC 33591, THP-1, 24 h; summary of the method: as §2
# [38] = system: Staphylococcus aureus; assay: Antimicrobial activity against hospital acquired methicillin-resistant Staphylococcus aureus ATCC 33591 after 24 hrs; type: functional; conditions: ATCC 33591, 24 h
structure (smiles),measurement,setting,value
CC(=O)NC[C@H]1CN(c2ccc(-c3ccc(CNCc4cnn[nH]4)cc3)c(F)c2)C(=O)O1 [RADEZOLID],MIC,[1],0.5 µg/mL
same,Activity,[2],0.6 mg/L
same,log10cfu,[3],-0.57
same,Activity,[4],0.6 mg/L
same,MIC,[5],2 µg/mL
same,Activity,[6],0.6 mg/L
same,Activity,[7],0.6 mg/L
same,Activity,[8],0.6 mg/L
same,Activity,[9],0.03 mg/L
same,EC50,[10],0.09 µg/mL
same,MIC,[11],2 µg/mL
same,EC50,[12],0.24 µg/mL
same,Activity,[13],0.28 mg/L
same,Ratio,[14],8.3
same,MIC,[15],0.03 µg/mL
same,Ratio,[16],12.6
same,log10cfu,[17],-0.96
same,MIC,[18],1 µg/mL
same,Activity,[19],0.06 mg/L
same,Ratio,[20],8.5
same,log10cfu,[21],0.6
same,Activity,[22],0.91 mg/L
same,EC50,[23],0.47 µg/mL
same,EC50,[24],0.02 µg/mL
same,log10cfu,[25],0.6
same,MIC,[26],0.25 µg/mL
same,Activity,[27],0.56 mg/L
same,Activity,[28],0.32 mg/L
same,Ratio,[29],9.7
same,log10cfu,[30],-0.66
same,Ratio,[31],9.8
same,Activity,[32],0.56 mg/L
same,Activity,[33],0.36 mg/L
same,log10cfu,[34],0.6
same,Activity,[35],0.43 mg/L
same,EC50,[36],0.07 µg/mL
same,EC50,[37],0.12 µg/mL
same,MIC,[38],0.5 µg/mL
